Legend:
[1] = Inhibition of HIV1 His6-tagged integrase/FLAG-tagged LEDGF/p75 protein-protein interaction expressed in Escherichia coli BL21(DE3) preincubated with integrase for 30 mins followed by LEDGF/p75 addition measured after 60 mins by AlphaScreen assay
Procedure, shortened: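 His6-integrase (300 nM final) preincubated with compound […] for 30 min at 4 °C. FLAG-LEDGF/p75 (300 nM final) added for 60 min at 4 °C. Ni-chelate donor and anti-FLAG acceptor beads (20 µg/mL each) added for 1 h at 30 °C, then acceptor emission read.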

[2] = Inhibition of HIV1 recombinant GST/His-tagged integrase 3'-processing activity expressed in Escherichia coli BL21(DE3) assessed as reduction in 19-mer product using 5'-end 32P labeled linear 21-mer substrate preincubated for 30 mins followed by substrate addition measured after 1 hr by PAGE analysis; parameters: species or system Human immunodeficiency virus 1
Procedure, shortened: (§1)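 Recombinant wild-type integrase (200 nM final) preincubated with inhibitor in 50 mM NaCl, 1 mM HEPES pH 7.5, 10% glycerol, 7.5 mM MnCl2, 0.1 mg/mL BSA. Substrate: 21-mer top strand 5'-labelled with [γ-32P]ATP by T4 polynucleotide kinase, kinase heat-killed at 95 °C for 15 min, annealed to 1.5-fold molar excess bottom strand, and spin-column cleaned.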

[3] = Inhibition of HIV1 recombinant GST/His-tagged integrase strand transfer activity expressed in Escherichia coli BL21(DE3) using 5'-end 32P labeled linear 21-mer substrate preincubated for 30 mins followed by substrate addition measured after 1 hr by PAGE analysis; parameters: species or system Human immunodeficiency virus 1; procedure, shortened: as §1
[4] = tested on: Human immunodeficiency virus 1; assay: Antiviral activity against HIV1 3B infected in human C8166 cells assessed as reduction in virus-induced cytopathic effect by MTT assay; format: functional, cell-based; conditions: Human immunodeficiency virus 1, 3B
[5] = Cytotoxicity against human C8166 cells assessed as reduction in cell viability after 72 hrs by MTT assay; format: toxicity, cell-based
[6] = Therapeutic Index, ratio of CC50 for human C8166 cells to EC50 for HIV1 3B infected in human C8166 cells; format: cell-based; conditions: read-out: Ratio CC50/EC50
[7] = Inhibition of HIV1 GST-tagged integrase and His6-tagged integrase mutant dimerization expressed in Escherichia coli BL21(DE3) after overnight incubation by AlphaScreen assay; parameters: species or system Human immunodeficiency virus 1
[8] = tested on: Human immunodeficiency virus 1; assay: Antiviral activity against HIV1 3B infected in human MT4 cells assessed as reduction in virus-induced cytopathic effect by MTT assay; format: functional, cell-based; conditions: Human immunodeficiency virus 1, 3B
[9] = Cytotoxicity against human MT4 cells assessed as reduction in cell viability after 72 hrs by MTT assay; format: toxicity, cell-based
[10] = Therapeutic Index, ratio of CC50 for human MT4 cells to EC50 for HIV1 3B infected in human MT4 cells; format: cell-based; conditions: read-out: Ratio CC50/EC50

Structure (SMILES): O=C(NCc1ccc([N+](=O)[O-])cc1)c1ncccc1O
- IC50 [1]: 4 µM
- IC50 [2]: > 20 µM
- IC50 [3]: > 20 µM
- EC50 [4]: 26.4 µM
- CC50 at 72 h [5]: 127 µM
- selectivity ratio [6]: 4.8

Structure (SMILES): O=C(NCc1ccc(F)cc1)c1ncccc1O
- IC50 [7]: 6.1 µM
- IC50 [1]: 8.6 µM
- IC50 [2]: > 20 µM
- IC50 [3]: > 20 µM
- EC50 [4]: 77.6 µM
- CC50 at 72 h [5]: 114 µM
- selectivity ratio [6]: 1.5

Structure (SMILES): C=C(C)CN(Cc1ccc(F)cc1)C(=O)c1ncccc1O
- IC50 [1]: > 20 µM
- IC50 [2]: > 20 µM
- IC50 [3]: > 20 µM
- EC50 [8]: 279 µM
- CC50 at 72 h [9]: 272 µM
- selectivity ratio [10]: < 1

Structure (SMILES): O=C(NCc1ccc(F)cc1)c1ccccn1
- IC50 [1]: > 20 µM
- IC50 [2]: > 20 µM
- IC50 [3]: > 20 µM

Structure (SMILES): Nc1cccc(C(=O)NCc2ccco2)c1O
- IC50 [1]: 51 µM
- IC50 [3]: > 100 µM

Structure (SMILES): O=C(Nc1ccc(F)cc1)c1ncccc1O
- IC50 [1]: 8 µM
- IC50 [2]: > 20 µM
- IC50 [3]: > 20 µM
- EC50 [4]: 19.4 µM
- CC50 at 72 h [5]: > 860 µM
- selectivity ratio [6]: > 45

Structure (SMILES): O=C(NCc1ccc(F)cc1)c1cccc(O)n1
- IC50 [1]: > 20 µM
- IC50 [2]: > 20 µM
- IC50 [3]: > 20 µM

Structure (SMILES): O=C(NCc1ccc2[nH]ccc2c1)c1ncccc1O
- IC50 [7]: 8 µM
- IC50 [1]: 4.6 µM
- IC50 [2]: > 20 µM
- IC50 [3]: > 20 µM
- EC50 [4]: 70 µM
- CC50 at 72 h [5]: 138 µM
- selectivity ratio [6]: 2

Structure (SMILES): CCCCN(Cc1ccc(F)cc1)C(=O)c1ncccc1O
- IC50 [7]: 14 µM
- IC50 [1]: 12 µM
- IC50 [2]: > 20 µM
- IC50 [3]: > 20 µM
- EC50 [8]: > 330 µM
- CC50 at 72 h [9]: > 660 µM

Structure (SMILES): CC(C)CCN(Cc1ccc(F)cc1)C(=O)c1ncccc1O
- IC50 [1]: > 20 µM
- IC50 [2]: > 20 µM
- IC50 [3]: > 20 µM
- EC50 [8]: 68.6 µM
- CC50 at 72 h [9]: 268 µM
- selectivity ratio [10]: 3.9

Structure (SMILES): O=C(NCc1ccc(C(F)(F)F)cc1)c1ncccc1O
- IC50 [1]: > 20 µM
- IC50 [2]: > 20 µM
- IC50 [3]: > 20 µM
- EC50 [4]: 43.2 µM
- CC50 at 72 h [5]: 31.4 µM
- selectivity ratio [6]: < 1

Structure (SMILES): O=C(NCc1ccc(F)cc1)c1nc(N2CCCCS2(=O)=O)c2cccnc2c1O
- IC50 [2]: 0.0054 µM
- IC50 [3]: 0.0008 µM
- EC50 [4]: 0.00233 µM
- CC50 at 72 h [5]: 123 µM
- selectivity ratio [6]: 52800

Structure (SMILES): O=C(NCc1ccco1)c1cccnc1O
- IC50 [1]: > 100 µM

Structure (SMILES): O=C(NCc1ccc(F)cc1)c1ncccc1F
- IC50 [1]: > 20 µM
- IC50 [2]: > 20 µM
- IC50 [3]: > 20 µM

Structure (SMILES): O=C(NCc1ccc(F)cc1)c1cc(O)ccn1
- IC50 [1]: > 20 µM
- IC50 [2]: > 20 µM
- IC50 [3]: > 20 µM

Structure (SMILES): Nc1ccc(CNC(=O)c2ncccc2O)cc1
- IC50 [7]: 4 µM
- IC50 [1]: 1.7 µM
- IC50 [2]: > 20 µM
- IC50 [3]: > 20 µM
- EC50 [4]: 260 µM
- CC50 at 72 h [5]: > 596 µM
- selectivity ratio [6]: > 2.3

Structure (SMILES): COc1cc(CNC(=O)c2ncccc2O)cc(OC)c1OC
- IC50 [7]: 9.8 µM
- IC50 [1]: 2.5 µM
- IC50 [2]: > 20 µM
- IC50 [3]: > 20 µM
- EC50 [4]: 58.7 µM
- CC50 at 72 h [5]: > 500 µM
- selectivity ratio [6]: > 9

Structure (SMILES): O=C(NCc1ccco1)c1ncccc1O
- IC50 [7]: 10 µM
- IC50 [1]: 2.4 µM
- IC50 [2]: > 20 µM
- IC50 [3]: > 20 µM
- EC50 [4]: 269 µM
- CC50 at 72 h [5]: 575 µM
- selectivity ratio [6]: 2.1

Structure (SMILES): O=C(NCc1ccc(F)c(Cl)c1)c1ncccc1O
- IC50 [1]: 4.2 µM
- IC50 [2]: > 20 µM
- IC50 [3]: > 20 µM
- EC50 [4]: 19.2 µM
- CC50 at 72 h [5]: 310 µM
- selectivity ratio [6]: 16

Structure (SMILES): O=c1oc2cccnc2c(=O)n1Cc1cccs1
- IC50 [1]: > 20 µM
- IC50 [2]: > 20 µM
- IC50 [3]: > 20 µM
- EC50 [8]: 69.9 µM
- CC50 at 72 h [9]: 363 µM
- selectivity ratio [10]: 5.2

Structure (SMILES): O=C(NCC1CCCCC1)c1ncccc1O
- IC50 [1]: 19 µM
- IC50 [2]: > 20 µM
- IC50 [3]: > 20 µM
- EC50 [4]: 66.2 µM
- CC50 at 72 h [5]: 137 µM
- selectivity ratio [6]: 2.1

Structure (SMILES): O=c1oc2cccnc2c(=O)n1Cc1ccc(F)cc1
- IC50 [1]: > 20 µM
- IC50 [2]: > 20 µM
- IC50 [3]: > 20 µM
- EC50 [8]: 73.5 µM
- CC50 at 72 h [9]: 311 µM
- selectivity ratio [10]: 4.3

Structure (SMILES): O=C(NCc1ccc(F)cc1)c1ccc(O)cn1
- IC50 [1]: > 20 µM
- IC50 [2]: > 20 µM
- IC50 [3]: > 20 µM

Structure (SMILES): O=C(NCc1cccs1)c1ncccc1O
- IC50 [7]: 8 µM
- IC50 [1]: 7.5 µM
- IC50 [2]: > 20 µM
- IC50 [3]: > 20 µM
- EC50 [4]: 75.6 µM
- CC50 at 72 h [5]: 218 µM
- selectivity ratio [6]: 2.9

Structure (SMILES): CC(C)CN(Cc1ccc(F)cc1)C(=O)c1ncccc1O
- IC50 [1]: > 20 µM
- IC50 [2]: > 20 µM
- IC50 [3]: > 20 µM
- EC50 [8]: 270 µM
- CC50 at 72 h [9]: 247 µM
- selectivity ratio [10]: < 1

Structure (SMILES): O=C(NCc1cccc2ccccc12)c1ncccc1O
- IC50 [1]: > 20 µM
- IC50 [2]: > 20 µM
- IC50 [3]: > 20 µM
- EC50 [4]: 58.2 µM
- CC50 at 72 h [5]: 88.8 µM
- selectivity ratio [6]: 1.5

Structure (SMILES): CCCCNC(=O)c1ncccc1O
- IC50 [1]: > 20 µM
- IC50 [2]: > 20 µM
- IC50 [3]: > 20 µM
- EC50 [4]: > 500 µM
- CC50 at 72 h [5]: > 1000 µM

Structure (SMILES): COc1cccnc1C(=O)NCc1ccc(F)cc1
- IC50 [1]: > 20 µM
- IC50 [2]: > 20 µM
- IC50 [3]: > 20 µM

Reference: ChEMBL document CHEMBL3877295, “Discovery of novel 3-hydroxypicolinamides as selective inhibitors of HIV-1 integrase-LEDGF/p75 interaction” (Eur J Med Chem, 2017)
